{"source": "ChEMBL document CHEMBL3588754", "about": "“Parallel Synthesis of Hexahydrodiimidazodiazepines Heterocyclic Peptidomimetics and Their in Vitro and in Vivo Activities at μ (MOR), δ (DOR), and κ (KOR) Opioid Receptors” (J Med Chem, 2015)", "key": {"[1]": {"biological_target": "Delta-type opioid receptor (Rattus norvegicus, UniProt P33533)", "test": "Displacement of [3H]DPDPE from delta opioid receptor in rat cortices by competition binding assay", "outline": "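Rat cortex membranes were prepared in 50 mM Tris pH 7.4 with 10 mM MgCl2 and 200 μM PMSF. Assay used 2 nM [3H]DPDPE, incubated 2.5 h at 25 °C. Unlabeled DPDPE defined nonspecific binding. Filtration was through BSA-soaked GF/B filters, with scintillation counting. Ki is mean ± SD of two experiments, each in duplicate.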"}, "[2]": {"biological_target": "Kappa-type opioid receptor (Cavia porcellus, UniProt P41144)", "test": "Displacement of [3H]U69593 from kappa opioid receptor in guinea pig cortices and cerebella by competition binding assay", "outline": "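Guinea pig cortex and cerebellum membranes were prepared in 50 mM Tris pH 7.4 with 10 mM MgCl2. Assay used 2 nM [3H]U69,593, incubated 2 h at 25 °C. Unlabeled U50,488 defined nonspecific binding. Filtration was through GF/B filters, with scintillation counting. Ki is mean ± SD of two experiments, each in duplicate.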"}, "Mu-type opioid receptor": {"biological_target": "Mu-type opioid receptor (Rattus norvegicus, UniProt P33535)", "test": "Displacement of [3H]DAMGO from mu opioid receptor in rat cortices by competition binding assay", "outline": "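Rat cortex membranes were prepared in 50 mM Tris pH 7.4, preincubated at 37 °C for 30 min, and resuspended with 2 mg/mL bovine serum. Assay used 2 nM [3H]DAMGO. Binding was stopped by filtration through BSA-soaked GF/B filters, followed by scintillation counting. IC50 was converted to Ki. Values are mean ± SD of two experiments, each in duplicate.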"}, "[3]": {"biological_target": "Delta-type opioid receptor (Homo sapiens, UniProt P41143)", "test": "Agonist activity at delta opioid receptor (unknown origin) expressed in CHO-K1 cells assessed as inhibition of forskolin-induced cAMP accumulation by FRET assay", "type": "functional, cell-based", "outline": "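CHO cells stably expressing DOR, plated at 20 000 cells/well (figure legend: 100 000). Exposed to test agent with 4 μM forskolin (legend: 1 μM) in 1× PBS with 1 mM […] for 30 min at rt. HTRF cAMP read-out with europium cryptate and d2 in lysis buffer for 1 h. EC50 ± SEM from three experiments, two replicates each.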"}, "Mus musculus [4]": {"tested_on": "Mus musculus", "test": "Antinociceptive effect in icv dosed C57BL/6 mouse assessed as tail withdrawal latency measured up to 2 hrs by 55 degC Warm water tail withdrawal assay", "type": "functional"}, "Mus musculus [5]": {"species": "Mus musculus", "test": "Ratio of ED50 for antinociceptive effect in C57BL/6 mouse by 55 degC Warm water tail withdrawal assay to ED50 for analgesic activity in C57BL/6 mouse by acetic acid writhing assay", "type": "functional", "outline": "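Index from ip ED50 values in adult male C57BL/6J mice given ip doses in 1:1:8 ethanol/Tween-80/saline (n = 8/dose). Tail-withdrawal: 55 °C water, read at 30 min, % antinociception against baseline with a 15 s cutoff. Writhing: 0.9% acetic acid ip 25 min post-dose, writhes counted over 15 min, compared with vehicle. ED50 from regression; ratio is tail-withdrawal/writhing.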"}, "Mus musculus [6]": {"tested_on": "Mus musculus", "test": "Antinociceptive effect in po dosed C57BL/6 mouse assessed as tail withdrawal latency measured up to 2 hrs by 55 degC Warm water tail withdrawal assay", "type": "functional", "settings": "C57BL/6, Tail"}, "Mus musculus [7]": {"tested_on": "Mus musculus", "test": "Antinociceptive effect in ip dosed C57BL/6 mouse assessed as tail withdrawal latency measured up to 2 hrs by 55 degC Warm water tail withdrawal assay", "type": "functional", "settings": "C57BL/6, Tail"}}, "data": [{"smiles": "CC(C)C[C@H]1CN2C(=CC3=NC[C@H](C(C)C)N3C[C@@H]2Cc2ccccc2)N1CCc1ccccc1", "values": [{"measurement": "Ki", "setting": "[1]", "result": 1.02, "unit": "µM"}, {"measurement": "Ki", "setting": "[2]", "result": 1.4, "unit": "µM"}, {"measurement": "Ki", "setting": "Mu-type opioid receptor", "result": 2.75, "unit": "µM"}]}, {"smiles": "CC(C)C[C@H]1CN2C(=CC3=NC[C@H](Cc4ccccc4)N3C[C@@H]2Cc2ccc(O)cc2)N1CCc1ccccc1", "values": [{"measurement": "Ki", "setting": "[1]", "result": 0.037, "unit": "µM"}, {"measurement": "Ki", "setting": "[2]", "result": 0.642, "unit": "µM"}, {"measurement": "EC50", "setting": "[3]", "result": 1.64, "unit": "µM"}, {"measurement": "Ki", "setting": "Mu-type opioid receptor", "result": 0.949, "unit": "µM"}]}, {"smiles": "CC(C)[C@H]1CN=C2C=C3N[C@@H](Cc4ccc(O)cc4)CN3[C@@H](Cc3ccccc3)CN21", "values": [{"measurement": "Ki", "setting": "[1]", "result": "≥ 10", "unit": "µM"}, {"measurement": "Ki", "setting": "[2]", "result": 1.95, "unit": "µM"}, {"measurement": "Ki", "setting": "Mu-type opioid receptor", "result": 5.04, "unit": "µM"}]}, {"smiles": "Oc1ccc(C[C@H]2CN3C(=CC4=NC[C@H](Cc5ccc(O)cc5)N4C[C@@H]3Cc3ccc(O)cc3)N2)cc1", "values": [{"measurement": "Ki", "setting": "[1]", "result": 0.316, "unit": "µM"}, {"measurement": "Ki", "setting": "[2]", "result": 3.76, "unit": "µM"}, {"measurement": "Ki", "setting": "Mu-type opioid receptor", "result": 0.552, "unit": "µM"}]}, {"smiles": "Oc1ccc(C[C@H]2CN3C(=CC4=NC[C@H](Cc5ccccc5)N4C[C@@H]3Cc3ccccc3)N2)cc1", "values": [{"measurement": "Ki", "setting": "[1]", "result": 2.09, "unit": "µM"}, {"measurement": "Ki", "setting": "[2]", "result": 8.39, "unit": "µM"}, {"measurement": "Ki", "setting": "Mu-type opioid receptor", "result": 0.566, "unit": "µM"}]}, {"smiles": "CN1CC[C@]23c4c5ccc(O)c4O[C@H]2[C@@H](O)C=C[C@H]3[C@H]1C5", "note": "[MORPHINE]", "values": [{"measurement": "Activity", "setting": "Mus musculus [4]", "result": "Dose-dependent effect"}, {"measurement": "Ratio ED50", "setting": "Mus musculus [5]", "result": 2.23}, {"measurement": "ED50", "setting": "Mus musculus [6]", "result": 2.07, "unit": "mg/kg"}, {"measurement": "ED50", "setting": "Mus musculus [7]", "result": 3.91, "unit": "mg/kg"}]}, {"smiles": "CC(C)C[C@H]1CN2C(=CC3=NC[C@H](C(C)C)N3C[C@@H]2Cc2ccc(O)cc2)N1", "values": [{"measurement": "Ki", "setting": "[1]", "result": 0.215, "unit": "µM"}, {"measurement": "Ki", "setting": "[2]", "result": 0.209, "unit": "µM"}, {"measurement": "Ki", "setting": "Mu-type opioid receptor", "result": 1.19, "unit": "µM"}]}, {"smiles": "Oc1ccc(C[C@H]2CN3C(=CC4=NC[C@H](Cc5ccccc5)N4C[C@@H]3Cc3ccccc3)N2CCc2ccccc2)cc1", "values": [{"measurement": "Ki", "setting": "[1]", "result": 1.28, "unit": "µM"}, {"measurement": "Ki", "setting": "[2]", "result": "> 10", "unit": "µM"}, {"measurement": "Ki", "setting": "Mu-type opioid receptor", "result": 3.15, "unit": "µM"}]}]}
